Assays:
[1] = molecular target: Akt^PH (human recombinant AKT1) (Homo sapiens, UniProt P31749); assay: SPR ligand competition: Akt binding to vesicular PtdIns
PBD1 of PPIP5K1 = molecular target: T1, PBD1 of PPIP5K1 (Homo sapiens, UniProt Q6PFW1); assay: SPR ligand competition: PBD1 binding to vesicular PtdIns; details: for fold lower affinity for PBD1 than InsP6 and 5-InsP7: from IC50 values
T1 sequence (Q6PFW1 382-917): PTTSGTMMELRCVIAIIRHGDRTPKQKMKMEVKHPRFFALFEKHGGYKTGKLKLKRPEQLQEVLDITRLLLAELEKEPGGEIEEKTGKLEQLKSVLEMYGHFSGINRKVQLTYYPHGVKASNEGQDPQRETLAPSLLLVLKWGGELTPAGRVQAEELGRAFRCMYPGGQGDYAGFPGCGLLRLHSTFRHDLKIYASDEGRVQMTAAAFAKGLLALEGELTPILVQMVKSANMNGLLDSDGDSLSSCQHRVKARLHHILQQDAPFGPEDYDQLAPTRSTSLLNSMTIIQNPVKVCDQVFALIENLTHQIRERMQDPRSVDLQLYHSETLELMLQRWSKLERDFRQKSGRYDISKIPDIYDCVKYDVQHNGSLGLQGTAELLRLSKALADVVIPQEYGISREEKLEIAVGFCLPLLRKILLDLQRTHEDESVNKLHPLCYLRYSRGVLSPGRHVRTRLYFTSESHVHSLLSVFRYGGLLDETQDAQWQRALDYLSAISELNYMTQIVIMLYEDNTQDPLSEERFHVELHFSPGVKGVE

SIN1^PH = SIN1^PH (Homo sapiens, UniProt Q9BPZ7); assay: SPR ligand competition: SIN1^PH binding to vesicular PtdIns
NIH 3T3 cells = assay: [3H]inositol lipid and inositol phosphate levels in NIH 3T3 cells by HPLC; format: cell-based
Outline: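 NIH 3T3 cells in DMEM with 10 % FBS and 1 mM pyruvate (37 °C, 5 % CO2), [3H]inositol-labelled, serum-starved 3 h in Hepes-buffered saline-glucose medium pH 7.4. Treatment: vehicle or PDGF for 5 min, or fresh medium with or without 0.2 M sorbitol. Reactions quenched; lipids or inositol phosphates extracted and quantified by HPLC as % of total. PDGF data: mean ± S.E.M., three experiments.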

mouse embryo fibroblasts = details: 5 min stimulation with IGF-1, serum starved overnight; cited from earlier work
GRP1^PH = molecular target: T2, GRP1^PH (Mus musculus, UniProt O08967); assay: SPR ligand competition: GRP1^PH association with PtdIns; format: binding; details: Supplementary Figure S2
T2 sequence (O08967 261-387 limits assumed): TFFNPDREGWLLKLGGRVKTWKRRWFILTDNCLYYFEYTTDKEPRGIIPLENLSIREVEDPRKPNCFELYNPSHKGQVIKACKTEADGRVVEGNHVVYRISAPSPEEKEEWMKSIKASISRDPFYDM
Outline: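 GRP1 PH domain expressed in E. coli BL21(DE3) at 37 °C in ampicillin LB, induced overnight at 25 °C with 1 mM IPTG at D600 0.6, lysed in imidazole-containing Hepes pH 8 buffer. SPR: protein injected at 5 μl/min over immobilized PtdIns(3,4,5)P3-containing lipid vesicles in 100 mM KCl, 10 mM NaH2PO4, 1 mM MgCl2, 25 mM Hepes pH 7.2. Signal corrected against control vesicles lacking the phosphoinositide.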

[2] = 30 min hyperosmotic stress, 0.2 M sorbitol

Sequence of SIN1^PH (Q9BPZ7 358-522): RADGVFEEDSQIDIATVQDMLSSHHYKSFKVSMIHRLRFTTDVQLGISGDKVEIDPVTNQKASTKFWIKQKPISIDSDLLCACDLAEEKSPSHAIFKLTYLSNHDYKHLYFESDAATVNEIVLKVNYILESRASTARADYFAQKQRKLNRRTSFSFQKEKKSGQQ
Sequence of Akt^PH (human recombinant AKT1) (P31749 5-108 limits assumed): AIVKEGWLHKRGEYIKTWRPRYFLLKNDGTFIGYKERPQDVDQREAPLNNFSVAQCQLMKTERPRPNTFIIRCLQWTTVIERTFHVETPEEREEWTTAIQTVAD

| Compound | IC50 [1] | IC50 (PBD1 of PPIP5K1) | IC50 (SIN1^PH) | also measured |
| --- | --- | --- | --- | --- |
| O=P(O)(O)O[C@@H]1[C@@H](OP(=O)(O)O)[C@@H](OP(=O)(O)O)[C@@H](OP(=O)(O)OP(=O)(O)O)[C@H](OP(=O)(O)O)[C@H]1OP(=O)(O)O [1-InsP7] | 45 µM | 43 µM | > 100 µM | fold lower affinity for PBD1 than InsP6 and 5-InsP7 (PBD1 of PPIP5K1): 6–7 fold |
| O=P(O)(O)O[C@@H]1[C@@H](OP(=O)(O)O)[C@H](OP(=O)(O)OP(=O)(O)O)[C@@H](OP(=O)(O)O)[C@H](OP(=O)(O)OP(=O)(O)O)[C@@H]1OP(=O)(O)O [InsP8, bis-diphosphoinositol tetrakisphosphate] | > 50 µM | 32 µM | > 100 µM | fold lower affinity for PBD1 than InsP6 and 5-InsP7 (PBD1 of PPIP5K1): 6–7 fold |
| OC[C@@H](O)[C@@H](O)[C@H](O)[C@@H](O)CO [sorbitol] |  |  |  | elevation of PtdIns(3,4,5)P3 levels (NIH 3T3 cells; [2]): 4.5 fold; increase in InsP8 concentration (NIH 3T3 cells; [2]): 4.5 fold |
| IGF-1: insulin-like growth factor 1 |  |  |  | increase in levels of InsP6 and InsP7 (mouse embryo fibroblasts): 2 fold |
| O=P(O)(O)O[C@H]1[C@@H](OP(=O)(O)O)[C@H](OP(=O)(O)O)[C@@H](OP(=O)(O)OP(=O)(O)O)[C@H](OP(=O)(O)O)[C@H]1OP(=O)(O)O [5-InsP7] | 7 µM | 5 µM | 3.7 µM | inhibition of GRP1^PH association with PtdIns(3,4,5)P3, relative potency (GRP1^PH): only marginally more potent than InsP6 |
| O=P(O)(O)O[C@H]1[C@H](OP(=O)(O)O)[C@@H](OP(=O)(O)O)[C@H](OP(=O)(O)O)[C@@H](OP(=O)(O)O)[C@H]1OP(=O)(O)O [InsP6] | 14 µM | 7 µM | 6 µM |  |
| PDGF |  |  |  | increase in levels of PtdIns(3,4,5)P3 (NIH 3T3 cells; 5 min stimulation with 50 ng/ml PDGF, 3 h serum starved): 2 fold |

Reference: article PMC3931004 (The Biochemical journal, 2013)
